{
  "source": "ChEMBL document CHEMBL1123580",
  "about": "“Synthesis and biological properties of side-chain-modified bleomycins” (1987)",
  "key": {"B16 [1]": {"test_system": "B16", "experiment": "Effect on the survival of mouse B16 melanoma cells was determined at a dose of 100 ug/mL in vitro", "assay_type": "functional", "conditions": "read-out: Survival", "summary_of_the_method": "(§1)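 B16 mouse melanoma cells from log-phase cultures seeded at 5 × 10^4 cells/mL in Dulbecco's modified Eagle medium with 10% newborn calf serum; after 24 h, exposed to agent (10 or 100 µg/mL) for 21 h, washed twice, fresh medium. Cells trypsinized and counted 48 h after start of incubation; viability by Trypan blue exclusion. Survival = T/C × 100 versus untreated control; mean of three samples.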"}, "B16 [2]": {"test_system": "B16", "experiment": "Effect on the survival of mouse B16 melanoma cells was determined at a dose of 10 ug/mL in vitro", "assay_type": "functional", "conditions": "read-out: Survival", "summary_of_the_method": "as §1"}},
  "data": [
    {"smiles": "Cc1c(N)nc(C(CC(N)=O)NCC(N)C(N)=O)nc1C(=O)NC(C(=O)NC(C)C(O)C(C)C(=O)NC(C(=O)NCCc1nc(-c2nc(C(=O)NCCC[S+](C)CC(=O)Nc3ccc([N+](=O)[O-])cc3)cs2)cs1)C(C)O)C(O[C@@H]1O[C@@H](CO)[C@@H](O)[C@@H](O)[C@@H]1O[C@H]1O[C@H](CO)[C@@H](O)[C@@H](OC(N)=O)[C@@H]1O)c1c[nH]cn1", "note": "(some centres not stated)", "values": [
      {"measurement": "viability at 100 µg/mL", "setting": "B16 [1]", "result": 30, "unit": "%"},
      {"measurement": "viability at 10 µg/mL", "setting": "B16 [2]", "result": 46, "unit": "%"}
    ]},
    {"smiles": "Cc1c(N)nc(C(CC(N)=O)NCC(N)C(N)=O)nc1C(=O)NC(C(=O)NC(C)C(O)C(C)C(=O)NC(C(=O)NCCc1nc(-c2nc(C(=O)NCCC[S+](C)CC(=O)N3CCCC3)cs2)cs1)C(C)O)C(O[C@@H]1O[C@@H](CO)[C@@H](O)[C@@H](O)[C@@H]1O[C@H]1O[C@H](CO)[C@@H](O)[C@@H](OC(N)=O)[C@@H]1O)c1c[nH]cn1", "note": "(some centres not stated)", "values": [
      {"measurement": "viability at 100 µg/mL", "setting": "B16 [1]", "result": 29, "unit": "%"},
      {"measurement": "viability at 10 µg/mL", "setting": "B16 [2]", "result": 35, "unit": "%"}
    ]},
    {"smiles": "Cc1c(N)nc(C(CC(N)=O)NCC(N)C(N)=O)nc1C(=O)NC(C(=O)NC(C)C(O)C(C)C(=O)NC(C(=O)NCCc1nc(-c2nc(C(=O)NCCC[S+](C)CC(=O)N3CCOCC3)cs2)cs1)C(C)O)C(O[C@@H]1O[C@@H](CO)[C@@H](O)[C@@H](O)[C@@H]1O[C@H]1O[C@H](CO)[C@@H](O)[C@@H](OC(N)=O)[C@@H]1O)c1c[nH]cn1", "note": "(some centres not stated)", "values": [
      {"measurement": "viability at 100 µg/mL", "setting": "B16 [1]", "result": 28, "unit": "%"},
      {"measurement": "viability at 10 µg/mL", "setting": "B16 [2]", "result": 51, "unit": "%"}
    ]},
    {"smiles": "Cc1c(N)nc(C(CC(N)=O)NCC(N)C(N)=O)nc1C(=O)NC(C(=O)NC(C)C(O)C(C)C(=O)NC(C(=O)NCCc1nc(-c2nc(C(=O)NCCC[S+](C)CC(=O)Nc3ccc4ccccc4c3)cs2)cs1)C(C)O)C(O[C@@H]1O[C@@H](CO)[C@@H](O)[C@@H](O)[C@@H]1O[C@H]1O[C@H](CO)[C@@H](O)[C@@H](OC(N)=O)[C@@H]1O)c1c[nH]cn1", "note": "(some centres not stated)", "values": [
      {"measurement": "viability at 100 µg/mL", "setting": "B16 [1]", "result": 32, "unit": "%"},
      {"measurement": "viability at 10 µg/mL", "setting": "B16 [2]", "result": 48, "unit": "%"}
    ]},
    {"smiles": "Cc1c(N)nc(C(CC(N)=O)NCC(N)C(N)=O)nc1C(=O)NC(C(=O)NC(C)C(O)C(C)C(=O)NC(C(=O)NCCc1nc(-c2nc(C(=O)NCCC[S+](C)CC(N)=O)cs2)cs1)C(C)O)C(O[C@@H]1O[C@H](CO)[C@H](O)[C@@H](O)[C@@H]1O[C@H]1O[C@@H](CO)[C@@H](O)[C@H](OC(N)=O)[C@H]1O)c1c[nH]cn1", "note": "(some centres not stated)", "values": [
      {"measurement": "viability at 100 µg/mL", "setting": "B16 [1]", "result": 21, "unit": "%"},
      {"measurement": "viability at 10 µg/mL", "setting": "B16 [2]", "result": 38, "unit": "%"}
    ]},
    {"smiles": "Cc1c(N)nc(C(CC(N)=O)NCC(N)C(N)=O)nc1C(=O)NC(C(=O)NC(C)C(O)C(C)C(=O)NC(C(=O)NCCc1nc(-c2nc(C(=O)NCCC[S+](C)CC(=O)Nc3ccccc3)cs2)cs1)C(C)O)C(O[C@@H]1O[C@@H](CO)[C@@H](O)[C@@H](O)[C@@H]1O[C@H]1O[C@H](CO)[C@@H](O)[C@@H](OC(N)=O)[C@@H]1O)c1c[nH]cn1", "note": "(some centres not stated)", "values": [
      {"measurement": "viability at 100 µg/mL", "setting": "B16 [1]", "result": 27, "unit": "%"},
      {"measurement": "viability at 10 µg/mL", "setting": "B16 [2]", "result": 45, "unit": "%"}
    ]},
    {"smiles": "COc1ccc(NC(=O)C[S+](C)CCCNC(=O)c2csc(-c3csc(CCNC(=O)C(NC(=O)C(C)C(O)C(C)NC(=O)C(NC(=O)c4nc(C(CC(N)=O)NCC(N)C(N)=O)nc(N)c4C)C(O[C@@H]4O[C@@H](CO)[C@@H](O)[C@@H](O)[C@@H]4O[C@H]4O[C@H](CO)[C@@H](O)[C@@H](OC(N)=O)[C@@H]4O)c4c[nH]cn4)C(C)O)n3)n2)cc1", "note": "(some centres not stated)", "values": [
      {"measurement": "viability at 100 µg/mL", "setting": "B16 [1]", "result": 28, "unit": "%"},
      {"measurement": "viability at 10 µg/mL", "setting": "B16 [2]", "result": 40, "unit": "%"}
    ]},
    {"smiles": "CCOC(=O)C[S+](C)CCCNC(=O)c1csc(-c2csc(CCNC(=O)C(NC(=O)C(C)C(O)C(C)NC(=O)C(NC(=O)c3nc(C(CC(N)=O)NCC(N)C(N)=O)nc(N)c3C)C(O[C@@H]3O[C@@H](CO)[C@@H](O)[C@@H](O)[C@@H]3O[C@H]3O[C@H](CO)[C@@H](O)[C@@H](OC(N)=O)[C@@H]3O)c3c[nH]cn3)C(C)O)n2)n1", "note": "(some centres not stated)", "values": [
      {"measurement": "viability at 100 µg/mL", "setting": "B16 [1]", "result": 27, "unit": "%"},
      {"measurement": "viability at 10 µg/mL", "setting": "B16 [2]", "result": 43, "unit": "%"}
    ]},
    {"smiles": "Cc1c(N)nc(C(CC(N)=O)NCC(N)C(N)=O)nc1C(=O)NC(C(=O)NC(C)C(O)C(C)C(=O)NC(C(=O)NCCc1nc(-c2nc(C(=O)NCCC[S+](C)CC(=O)NC3CC3)cs2)cs1)C(C)O)C(O[C@@H]1O[C@@H](CO)[C@@H](O)[C@@H](O)[C@@H]1O[C@H]1O[C@H](CO)[C@@H](O)[C@@H](OC(N)=O)[C@@H]1O)c1c[nH]cn1", "note": "(some centres not stated)", "values": [
      {"measurement": "viability at 100 µg/mL", "setting": "B16 [1]", "result": 28, "unit": "%"},
      {"measurement": "viability at 10 µg/mL", "setting": "B16 [2]", "result": 38, "unit": "%"}
    ]},
    {"smiles": "Cc1c(N)nc(C(CC(N)=O)NCC(N)C(N)=O)nc1C(=O)NC(C(=O)NC(C)C(O)C(C)C(=O)NC(C(=O)NCCc1nc(-c2nc(C(=O)NCCC[S+](C)CC(=O)NC(C)C)cs2)cs1)C(C)O)C(O[C@@H]1O[C@H](CO)[C@@H](O)[C@@H](O)C1OC1O[C@@H](CO)C(O)[C@@H](OC(N)=O)[C@@H]1O)c1c[nH]cn1", "note": "(some centres not stated)", "values": [
      {"measurement": "viability at 100 µg/mL", "setting": "B16 [1]", "result": 23, "unit": "%"},
      {"measurement": "viability at 10 µg/mL", "setting": "B16 [2]", "result": 41, "unit": "%"}
    ]},
    {"smiles": "Cc1c(N)nc([C@H](CC(N)=O)NC[C@H](N)C(N)=O)nc1C(=O)N[C@H](C(=O)N[C@H](C)[C@@H](O)[C@H](C)C(=O)N[C@H](C(=O)NCCc1nc(-c2nc(C(=O)NCCC[S+](C)C)cs2)cs1)[C@@H](C)O)[C@@H](O[C@@H]1O[C@@H](CO)[C@@H](O)[C@H](O)[C@@H]1O[C@H]1O[C@H](CO)[C@@H](O)[C@H](OC(N)=O)[C@@H]1O)c1c[nH]cn1", "note": "[BLEOMYCIN A2]", "values": [
      {"measurement": "viability at 100 µg/mL", "setting": "B16 [1]", "result": 28, "unit": "%"},
      {"measurement": "viability at 10 µg/mL", "setting": "B16 [2]", "result": 39, "unit": "%"}
    ]}
  ]
}
